For 20 compounds, caspase activation and AC50 results are on record in PubChem BioAssay AID488914 (Broad Institute, 2010).

As a reminder, the AC50 is the concentration at which the activity in the assay is half-maximal.

Records with an inconclusive call do not appear. Calls of active or inactive are those of the source.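 The calls were made as follows: active = compounds raising caspase signal whose fitted half-maximal concentration lies at or below their highest valid tested dose; inconclusive = flat curve at 30 to 70% activity, or unreliable fit; inactive = the rest.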

Test system in the first test: not listed separately
The experiment in a line: caspase activation in TSA-primed MEWO cells, dose response, A1 (Bcl2-A1) inhibitor project, cell-based, Trichostatin A priming, dry powder (AID 488914). The note with it: MEWO cells TSA-primed, caspase-Glo luminescence, 3 h; at 135 µM (top of the series). An outline of the steps:
(§1)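 Assay system: human MEWO cells with A1 expression, Trichostatin A primed; Amount: 2500 MEWO cells seeded per well; Medium: RPMI-1640 plus 10% FBS; Measured by: Caspase-Glo luminescence, reagent diluted 1:1 in 50 mM HEPES; Read-out: caspase activity from luminescence signal.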
As for `CCc1nnc(NC(=O)c2nc(S(=O)(=O)Cc3ccccc3)ncc2Cl)s1`, the caspase activation was -6.87% (inactive).

On to `Nc1nc(F)nc2c1ncn2[C@@H]1O[C@H](CO)[C@@H](O)[C@H]1O`, for which the caspase activation is -2.16% (inactive).

Consider `Cc1ccc(CS(=O)(=O)c2ncc(Cl)c(C(=O)Nc3nnc(C(C)C)s3)n2)cc1`, for which the caspase activation is -9.39% (inactive).

As for `CCSc1nnc(NC(=O)c2nc(S(=O)(=O)Cc3ccc(F)cc3)ncc2Cl)s1`, the caspase activation is -10.5% (inactive).

As to `COc1cc(/C=C(/C#N)c2nc3ccccc3[nH]2)ccc1OCC(=O)Nc1ccccc1C(C)C`, the caspase activation is 2.25% (inactive).

As to `Cc1cccc(CS(=O)(=O)c2ncc(Cl)c(C(=O)Nc3nnc(C(C)C)s3)n2)c1`, the caspase activation was -9.05% (inactive).

On to `C=C1[C@@H](C)[C@H]2[C@H](Cc3ccccc3)NC(=O)[C@]23[C@H](OC(C)=O)/C=C/[C@](C)(O)C(=O)[C@@H](C)C/C=C/[C@H]3[C@@H]1O`, for which the caspase activation is 5.7% (inactive).

For the compound `Cn1c(=NC(=O)CCl)sc2ccccc21`, the caspase activation was -6.3% (inactive).

In the case of `O=C(CCl)N=c1sccn1Cc1ccccc1Cl`, the caspase activation was 3.57% (inactive).

For the next test, the system named is MEWO cells TSA-primed, caspase-Glo luminescence, 3 h. The description is as above.
Conditions: not given
The procedure, abridged:
as §1
As to `Cc1ccc(Sc2c([N+](=O)[O-])c(=O)n(C)c3ccccc23)cc1`, the half-maximal activity concentration (AC50) is 16.8 µM.

Regarding `C=C1[C@@H](C)[C@H]2[C@H](Cc3ccccc3)NC(=O)[C@]23OC(=O)/C=C\[C@H](O)CCC[C@@H](C)C/C=C/[C@H]3[C@@H]1O`, the AC50 is 2.29 µM.

In the case of `COc1cccc(C(=O)C(C#N)=C(SC)SC)c1`, the AC50 was 0.92 µM.

Take `O=C(Oc1cccc(/C=N/Nc2nc(Nc3ccccc3)nc(N3CCOCC3)n2)c1)c1ccco1`: the AC50 was 6.87 µM.

`CC(=O)N[C@H]1[C@H](O[C@H]2CC[C@@]3(C)C(CC[C@]4(C)C3CC=C3[C@@H]5CC(C)(C)CC[C@]5(C(=O)OC5OCC(O)C(O)C5O)C(O)C[C@]34C)C2(C)C)O[C@H](COC2OCC(O)C(OC3OCC(O)C(O)C3O)C2O)[C@@H](O[C@@H]2O[C@@H](C)[C@H](O)[C@@H](O)[C@H]2O[C@@H]2O[C@@H](C)[C@H](O)[C@@H](O)[C@H]2O)[C@@H]1O` (stereo not given in full): the AC50 is 6.81 µM.

Turning to `COc1ccc(N(C(=O)CCl)C(C(=O)NCCc2ccccc2)c2cccs2)cc1Cl` (stereo not given), the AC50 was 10.6 µM.

Take `CCOC(=O)CSC1=N/C(=C/c2ccc(-n3cncn3)cc2)C(=O)N1C(C)=O`: the AC50 was 4.12 µM.

On to `Cc1cc(C(=O)CCl)c(C)n1CCc1ccc(Cl)cc1`, for which the AC50 was 77.8 µM.

For the compound `Cc1c(CCOC(=O)c2ccc(N3CCOCC3)c([N+](=O)[O-])c2)sc[n+]1CC#N`, the AC50 is 13.1 µM.

With `C/C1=C/C(=O)O[C@@H]2C[C@@H](CC[C@H](C)/C=C\CC1)O[C@@](O)(C1CSC(=O)N1)C2` (stereo not given in full), the AC50 was 0.632 µM.

For the compound `CC(C)(C)n1nc(-c2ccc(Cl)cc2)c2c(N)ncnc21`, the AC50 was > 135 µM (inactive).
